Assay results from PubChem BioAssay.
Activity calls are given as the source filed them.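 Rule for the calls, unless noted: active = viability at or below 10% of carrier control in both of two separate runs; inconclusive = viability at or below 10% in only one of the two runs; inactive = the rest.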

Tests used:
[1] = SK-BR-3 cell growth inhibitors, pilot screen, 24 h, human (AID 572); details: SK-BR-3 viability, CellTiter-Glo luminescence, at 10 µM, stronger effect = lower value;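 note: compound exposure lasted between 18 and 24 h rather than exactly 24 h; 100% = carrier-treated control wells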
[2] = HUVEC growth inhibition – cell-based, human, primary screen (AID 575;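 active = viability at or below 30% in both replicate assays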;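 note: 100% = median of untreated cell wells with 0.1% DMSO on each plate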); details: HUVEC proliferation, CellTiter-Glo luminescence, 72 h; at 10 µM; stronger effect = lower value
Procedure, shortened: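 system = HUVEC primary cells | amount = 1250 cells/well | buffer or medium = supplemented EBM, 2% fetal bovine serum | dosing = single-point 10 µM, DMSO 0.1% final | times = 72 h compound incubation | detection = CTG luminescence | read-out = % viability relative to median vehicle-well signal on each plate | control set = vehicle and MePR control wells | format = collagen-coated 384-well format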

[3] = growth inhibitors of H69AR lung tumor, primary screen, human, duplicate replicates (AID 580;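 active = viability at or under a set limit in both replicates, limit being median viability minus 3 SD, cut at about 48% in these data, passing the limit was not always enough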;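 note: 100% = mean luminescence of untreated wells and 0% = no signal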); details: H69AR lung tumor cells viability, ATP luminescence, 72 h; at 10 µM; stronger effect = lower value
[4] = reversal of MRP1-mediated doxorubicin resistance, pilot screen, H69AR cells, doxorubicin co-treatment (AID 601;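 active = viability loss from added drug above about 55%, and viability with drug at most 40%, in both replicates, limit read from the data, passing the limit was not always enough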); details: CellTiter-Glo, 72 h, at 10 µM; for differential viability (reversal): stronger effect = higher value
[5] = 384-well plate pilot, post-Golgi transport modulator project, inhibition of yeast transport mutant growth (AID 636; in the data active = inhibition above about 31%); details: absorbance 615 nm, about 18 h, stronger effect = higher value
[6] = growth suppression of yeast trafficking mutant, preliminary HTS, modulators of trafficking downstream of Golgi apparatus project, 1536-format plate, OD 615 nm (AID 637; in the data active = inhibition above about 30%); details: yeast transport mutant growth, absorbance 615 nm, 18 h; stronger effect = higher value
[7] = H69AR cells + 2 uM doxorubicin, measured here: viability with 2 uM doxorubicin, stronger effect = lower value
[8] = H69AR cells, compound alone cytotoxicity

Structure (SMILES)	viability [1]	viability [2]	viability [3]	differential viability (reversal) ([4]; H69AR cells + 2 uM doxorubicin)	viability [4, 7] [%]	viability [4, 8] [%]	inhibition [5]	inhibition [6]
Cc1nc2cc(NC(=O)N3c4ccccc4CC3C)ccc2o1 (configuration not stated)	91% (inactive)	96.2% (inactive)	86.3% (inactive)	8.09% (inactive)	78.2	86.3	-5.6% (inactive)	-13.4% (inactive)
COc1ccccc1-n1nnnc1SCc1cc2c(cc1Br)OCO2	65% (inactive)	86.1% (inactive)	72.2% (inactive)	-4.98% (inactive)	77.2	72.2	-6.16% (inactive)	4.18% (inactive)
Cc1cccc(NC(=O)c2ccc(S(=O)(=O)N(C)C)cc2)n1	112% (inactive)	96.1% (inactive)	94.2% (inactive)	2.72% (inactive)	91.4	94.2	-0.8% (inactive)	2.73% (inactive)
COc1cccc(-c2nnc(SCC(N)=O)n2-c2ccc(Cl)cc2)c1	114% (inactive)	103% (inactive)	97.1% (inactive)	4.49% (inactive)	92.6	97.1	0% (inactive)	-4.19% (inactive)
CCCN(CCC)S(=O)(=O)c1ccc(C(=O)O)cc1	99% (inactive)	96.2% (inactive)	97.2% (inactive)	10.1% (inactive)	87.1	97.2	-0.52% (inactive)	-1.5% (inactive)
CCN(CC)CCNC(=O)c1ccc(N2CCCCC2)c(NS(=O)(=O)c2ccc(C)cc2)c1	81% (inactive)	18.5% (active)	76.6% (inactive)	2.53% (inactive)	74.1	76.6	-6.13% (inactive)	7.21% (inactive)
COC(=O)c1ccc2c(=O)n(CC3CCCO3)c(=S)[nH]c2c1 (configuration not stated)	84% (inactive)	106% (inactive)	86.2% (inactive)	2.35% (inactive)	83.9	86.2	-8.36% (inactive)	4.19% (inactive)
CCOc1ccc2nc(SCC(=O)Nc3ncccn3)[nH]c2c1	92% (inactive)	97.4% (inactive)	105% (inactive)	18.1% (inactive)	86.6	105	-1.62% (inactive)	3.45% (inactive)
Cc1ccc(S(=O)(=O)C(C#N)c2nc3ccccc3nc2OC(C)C)cc1 (configuration not stated)	101% (inactive)	91% (inactive)	105% (inactive)	7.79% (inactive)	97.3	105	-4.13% (inactive)	4.55% (inactive)
O=C(CN1CCC(n2nnc3ccccc32)CC1)Nc1ccc2c(c1)CCC2	64% (inactive)	92% (inactive)	89.3% (inactive)	1.24% (inactive)	88.1	89.3	-8.63% (inactive)	2% (inactive)
Cc1cc(C(=O)Nc2cccnc2)no1	99% (inactive)	101% (inactive)	98.3% (inactive)	0.295% (inactive)	98	98.3	3.78% (inactive)	-2.18% (inactive)
Cc1cc(C)nc(-n2nc(C)cc2NC(=O)c2ccc(Br)o2)n1	108% (inactive)	87.4% (inactive)	71.9% (inactive)	-11.4% (inactive)	83.3	71.9	-3.73% (inactive)	5.27% (inactive)
CCc1nnc(SCC(=O)NC2CCCCC2)nc1CC	94% (inactive)	92.5% (inactive)	97.9% (inactive)	13.1% (inactive)	84.8	97.9	-4.29% (inactive)	-7.7% (inactive)
Cc1ccccc1Nc1cc2ccccc2c(=O)[nH]1	95.5% (inactive)	63.8% (inactive)	102% (inactive)	2.71% (inactive)	99.5	102	4.61% (inactive)	17.8% (inactive)
CCOc1cccc2cc(C(=O)N3CCN(C/C=C/c4ccccc4)CC3)c(=O)oc12	89% (inactive)	106% (inactive)	91.4% (inactive)	22.8% (inactive)	68.6	91.4	-5.68% (inactive)	-4.73% (inactive)
CN(CC(=O)Nc1ccc(F)c(Cl)c1)S(=O)(=O)c1cccc2nsnc12	99% (inactive)	74.3% (inactive)	90.1% (inactive)	8.32% (inactive)	81.8	90.1	-2.3% (inactive)	-1.09% (inactive)
COCCCC/C(=N\OCCN)c1ccc(C(F)(F)F)cc1	84% (inactive)	55.7% (inactive)	104% (inactive)	20% (inactive)	83.9	104	-0.91% (inactive)	-6.83% (inactive)
COc1ccc(-c2[nH]nc3c2C(c2ccncc2)C(C#N)=C(N)O3)cc1 (configuration not stated)	71% (inactive)	122% (inactive)	92.2% (inactive)	2.15% (inactive)	90	92.2	-5.81% (inactive)	-0.18% (inactive)
Cc1cc(C)n(-c2nc3sc4c(c3c3nnc(SC(C)C)n23)CC(C)(C)OC4)n1	96% (inactive)	96.6% (inactive)	84.4% (inactive)	2.36% (inactive)	82	84.4	1.23% (inactive)	17.6% (inactive)
COC(=O)c1sc(S(=O)(=O)N2CCN(c3ccccc3)CC2)c(C(=O)OC)c1C	69% (inactive)	96.1% (inactive)	85.6% (inactive)	-1.87% (inactive)	87.5	85.6	-8.63% (inactive)	4% (inactive)
CCCCOc1ccc(N(CC(=O)NC2CCCC2)C(=O)CCC(=O)Nc2ccccn2)cc1	101% (inactive)	71.7% (inactive)	69.4% (inactive)	5% (inactive)	64.4	69.4	-1.3% (inactive)	2.95% (inactive)
COc1ccc(/C=C/C(=O)Nc2ccccc2C(=O)O)cc1OC	104% (inactive)	64.4% (inactive)	94.7% (inactive)	0.56% (inactive)	94.1	94.7	0.78% (inactive)	-1.83% (inactive)
CC(C)(C)c1ccc(C(=O)N2CCC(C(=O)NCc3ccncc3)CC2)cc1	110% (inactive)	95.6% (inactive)	88.8% (inactive)	-5.45% (inactive)	94.3	88.8	-3.2% (inactive)	-8.18% (inactive)
COc1ccc(Nc2nc(Nc3ccc(OC)cc3)nc(-n3[nH]c(=O)c(C)c3C)n2)cc1	79% (inactive)	92.8% (inactive)	12.1% (active)	1.18% (inactive)	11	12.1	-4.32% (inactive)	16.9% (inactive)
